Screens (PubChem)
This is a sample that favours compounds with a hit; in the whole collection about 9.2% have one here.
Autophagy HCS = modulators of autophagy; hit rate 0.98% among 190,000; AID 463193; MEF GFP-LC3 puncta imaging; test concentration mostly 10 µM; calls only at 10 µM (by protocol);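 active = percentage of spot-positive cells more than 3 SD above its plate mean, without a fluorescence outlier flag or 80% toxicity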
HCT116 PTEN-null = growth suppressors of cells with PTEN tumor suppressor deletion; HCT116 PTEN-null viability, CellTiter-Glo, 60 h; stronger effect = lower value; viability, % at 10 µM; hit rate 1.2% among 140,000;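 active = viability at or below a set limit, 4 SD under the median of all tested compounds, cut at about 3.7% in these data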;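 note: PTEN knockout HCT116 line with beta catenin targeted HCT116 as companion control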
Dynein transport = dynein cargo transport inhibition; AID 1381; 3617.4 mouse cells, GR-EGFP nuclear translocation imaging; test concentration mostly 20 µM; stimulated with dexamethasone, 1 µM; stronger effect = lower value; hit rate 0.47% among 220,000; z-score, hits read low;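 active = plate z-score of nuclear minus cytoplasmic receptor signal below a set negative limit, without overly bright fluorescence or cell loss, cut at about -3.5 in these data, passing the limit was not always enough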;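 note: z-score of nuclear minus cytoplasmic ring GR-EGFP intensity difference per well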
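Also added – dexamethasone, 1.0 µM final · Buffer or medium – tet-free, stripped-serum medium · Schedule – induction 48 h, compound 1 h, agonist 30 min · Detection – formaldehyde fixation, Hoechst nuclear stain, 10x automated fluorescence imaging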
HCT116 bCat-KO = beta-catenin-lacking colon tumor cell growth suppression. viability, % at 10 µM. AID 818. hit rate 1.5% among 140,000. HCT116 beta-catenin knockout viability, CellTiter-Glo, 60 h; stronger effect = lower value;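 active = viability at or under a set limit, the compound median less 4 SD, cut at about 6% in these data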
Lmaj promast = inhibitors of Leishmania major promastigote growth | Leishmania major promastigotes, resazurin fluorescence viability | inhibition, % at 10 µM | hit rate 9% among 200,000 | AID 1063; in the data active = inhibition above about 50%;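 note: promastigotes grown with compound for 44 hours at 28 °C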
Of the large screens only hits and unclear results are named; the others gave an inactive call.

CC1C/C(=N\NC(=S)NC(C)C)CC(C)(C)C1 (stereo not drawn)	Lmaj promast 100.3
COc1ccc(-c2nc(C#N)c(NCCCN3CCOCC3)o2)cc1	none (no result: Autophagy HCS)
COc1ccc(C2CC(=O)C3=C(C2)NC(C)=C(C#N)C3c2ccc(N(C)C)cc2)cc1 (stereo not drawn)	Autophagy HCS active
Cc1ccccc1Nc1nc(N)nc(COC(=O)c2cccc(S(=O)(=O)NCc3ccccc3)c2)n1	none
CCOC(=O)c1sc(NC(=O)Nc2cccc(Cl)c2)cc1C	HCT116 PTEN-null 2.4, HCT116 bCat-KO 3.6
CC(=O)c1cccc(N(C(=O)c2ccco2)C(C(=O)NC2CCCC2)c2ccncc2)c1 (stereo not drawn)	none
Cc1ccc(S(=O)(=O)N2CCN(c3ccc4nnc(-c5ccccc5)n4n3)CC2)cc1	Lmaj promast 74.9
COc1ccc(C)c2sc(N(CCCN(C)C)C(=O)c3ccc(S(=O)(=O)N(C)C)cc3)nc12	Lmaj promast 73.5 (no result: HCT116 PTEN-null, HCT116 bCat-KO)
CC(=O)N(C(C)=O)N1C(=O)c2cccc3c(N4CCOCC4)ccc(c23)C1=O	none (no result: HCT116 PTEN-null, HCT116 bCat-KO)
CC(C)C(=O)NC(=S)Nc1ccc(S(=O)(=O)N2CCN(C)CC2)cc1	Lmaj promast 87
O=C(COC(=O)c1cc(F)cc(F)c1)Nc1cccnc1Cl	none (no result: HCT116 PTEN-null, HCT116 bCat-KO)
O=C(Nc1nc(-c2cc3ccccc3o2)cs1)c1ccc(S(=O)(=O)N2CCCC2)cc1	none
CCN(Cc1ccccc1)C(=O)COC(=O)Cn1cnc2ccccc21	none (no result: HCT116 PTEN-null, HCT116 bCat-KO)
COc1ccc(NCC(=O)N/N=C/C(C)c2ccccc2)cc1 (stereo not drawn)	none (no result: HCT116 PTEN-null, HCT116 bCat-KO)
Cc1ccc(S(=O)(=O)N2CCC(NC(=O)c3cccc(C)c3)CC2)cc1	none (no result: HCT116 PTEN-null, HCT116 bCat-KO)
COc1cc2c(cc1OC)C1=C(C#N)CN(C3CCCCC3)CN1CC2	none
CCN1CCCC1CNC(=O)c1cc2c(-c3ccc(Cl)cc3)nn(C)c2s1 (stereo not drawn)	Autophagy HCS active, HCT116 bCat-KO 3.2, Lmaj promast 100
Cc1c(Cl)cccc1Nc1nc(N)nc(CN2CCc3ccccc3C2)n1	Lmaj promast 89
O=C1C(Cl)=C(NCCCO)C(=O)c2ccccc21	none
CCOc1ccc(S(=O)(=O)Nc2cc(S(=O)(=O)N(CC)CC)ccc2N2CCCC2)cc1	Lmaj promast 94.8
O=C1c2cccc3c(N4CCCCC4)ccc(c23)C(=O)N1c1ccc(Cl)cn1	Autophagy HCS active (no result: HCT116 PTEN-null, HCT116 bCat-KO)
Cc1cc(/C=C(\C#N)C(=O)NCc2ccco2)c(C)n1-c1ccc(C(=O)O)cc1	none (no result: HCT116 PTEN-null, HCT116 bCat-KO)
O=C1C2C3C=CC(C3)C2C(=O)N1CCN1CCN(Cc2ccc([N+](=O)[O-])cc2)CC1 (stereo not drawn)	Lmaj promast 72 (no result: HCT116 PTEN-null, HCT116 bCat-KO)
CC(NC(=O)Nc1ccc(Br)cc1)C(C)(C)C (stereo not drawn)	none (no result: HCT116 PTEN-null, HCT116 bCat-KO)
COc1ccc(-c2oc3ncn(CCN4CCOCC4)c(=N)c3c2-c2ccc(OC)cc2)cc1	Lmaj promast 55
CC1(C(=O)NC2CCCC2)CCC(=O)N1Cc1ccccc1Cl (stereo not drawn)	none
CC(=O)c1ccc(OCCn2cnc3ccccc32)cc1	Lmaj promast 51.4
COc1ccc(C(C(=O)NC2CCCC2)N(C(=O)c2ccoc2C)c2ccc(C)c(C)c2)cc1 (stereo not drawn)	Lmaj promast 75
O=C(CCc1ccccc1)NC(NC(=S)Nc1ccc(Cl)cc1)C(Cl)(Cl)Cl (stereo not drawn)	none
N#CC(C(=O)OC1CCCCC1)c1nc2ccccc2nc1N1CCCCC1 (stereo not drawn)	Lmaj promast 54
Cc1ccc(NC(=S)Nc2nc(CC(=O)Nc3ccccc3)cs2)cc1	none
Cc1ccccc1OCC(=O)N/N=C/c1cccc(Oc2ccc([N+](=O)[O-])cc2[N+](=O)[O-])c1	Lmaj promast 74.0
Cc1ccc(-c2csc(N/N=C/c3ccco3)n2)c(C)c1	none
CCCc1ccc(C2C3=C(CC(C)(C)CC3=O)NC3=C2C(=O)c2ccccc23)cc1 (stereo not drawn)	Lmaj promast 87.8
O=C(CSc1nnc(-c2ccccc2)n1Cc1ccco1)Nc1ccc2c(c1)OCCO2	none
CC1(C)CC(=O)C2=C(C1)C(c1cn(-c3ccccc3)nc1-c1ccccc1)C(C#N)=C(N)O2 (stereo not drawn)	Lmaj promast 79.3
O=C(O)c1ccc(NCCC2=CCCCC2)c([N+](=O)[O-])c1	none (no result: HCT116 PTEN-null, HCT116 bCat-KO)
COC(=O)c1sc(-c2ccccc2)cc1NC(=O)c1cc(OC)cc(OC)c1	none
C=CCn1c(=O)c(C(=O)Nc2ccccc2C(=O)OCC)c(O)c2ccccc21	Lmaj promast 68
